Here are results for 40 molecules from ChEMBL document CHEMBL1126244, “HIV-1 protease inhibitors based on hydroxyethylene dipeptide isosteres: an investigation into the role of the P1' side chain on structure-activity” (J Med Chem, 1992).

In brackets after ≈: the same amount, converted by molar mass.

For experiment [1], the target named is Human immunodeficiency virus type 1 protease (Human immunodeficiency virus 1, UniProt Q72874). Briefly: Inhibition of HIV-1 protease.
In experiment [2] the test system is Human immunodeficiency virus 1. In words: Ex vivo antiviral activity in H9 T-lymphoid cells infected with HIV-1(IIIB). The format is functional. The conditions noted are these: read-out: MIC100. A digest of the protocol: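 Human H9 T-lymphoid cells acutely infected with HIV-1 IIIB isolate, MOI 0.01; compound added in DMSO at time of infection, refreshed every 2–3 days when culture sampled and half the medium replaced. Spread read by indirect immunofluorescence (anti-HIV-1 human serum primary antibody) at 14 days; MIC100 = minimum concentration completely preventing spread of infection through the culture, in nM.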

A word on the IC50: it is the point on the concentration scale where inhibition reaches its midpoint. A higher IC50 goes with lower potency. On to `CN(C)CCCc1ccc(C[C@H](C[C@H](O)[C@H](Cc2ccccc2)NC(=O)OC(C)(C)C)C(=O)N[C@H]2c3ccccc3C[C@H]2O)cc1`, for which the IC50 in experiment [1] was found to be 0.6 nM.

`CC(C)C[C@H](NC(=O)[C@H](CCCc1ccccc1)C[C@H](O)[C@H](Cc1ccccc1)NC(=O)OC(C)(C)C)C(=O)N[C@@H](Cc1ccccc1)C(N)=O` showed an IC50 in experiment [1] of 0.36 nM. This IC50 is about 1.7-fold lower than that of the molecule before.

Regarding `CC(C)(C)OC(=O)N[C@@H](Cc1ccccc1)[C@@H](O)C[C@@H](Cc1ccccc1)C(=O)N[C@H]1c2ccccc2C[C@H]1O`, it took 0.23 nM to reach half-maximal inhibition in experiment [1] (IC50). In experiment [2], the MIC amounted to 0.4 µM (≈ 0.218 µg/mL).

In the case of `CC(C)(C)OC(=O)N[C@@H](Cc1ccccc1)[C@@H](O)C[C@@H](Cc1cccc(O)c1)C(=O)N[C@H]1c2ccccc2C[C@H]1O`, in experiment [1], half-maximal inhibition (IC50) was put at 0.21 nM. This lies in the sub-nanomolar range.

The molecule `CC(C)C[C@H](NC(=O)[C@H](C/C=C/c1ccccc1)C[C@H](O)[C@H](Cc1ccccc1)NC(=O)OC(C)(C)C)C(=O)N[C@@H](Cc1ccccc1)C(N)=O` had a half-inhibitory concentration (IC50) in experiment [1] of 0.23 nM. Moreover, in experiment [2], the MIC worked out at 6 µM (≈ 4.19 µg/mL).

Turning to `CC(C)(C)OC(=O)N[C@@H](Cc1ccccc1)[C@@H](O)C[C@@H](Cc1ccc(C(F)(F)F)cc1)C(=O)N[C@H]1c2ccccc2C[C@H]1O`, in experiment [1], the half-maximal inhibitory concentration (IC50) came out at 0.26 nM.

For the molecule `CC[C@H](C[C@H](O)[C@H](Cc1ccccc1)NC(=O)OC(C)(C)C)C(=O)N[C@H]1c2ccccc2C[C@H]1O`, in experiment [1], the midpoint of inhibition, the IC50, lay at 34.7 nM.

The molecule `CC(C)(C)OC(=O)N[C@@H](Cc1ccccc1)[C@@H](O)C[C@@H](Cc1ccc(CCCO)cc1)C(=O)N[C@H]1c2ccccc2C[C@H]1O` displayed a concentration for half-maximal inhibition (IC50) in experiment [1] of 0.1 nM. Also, the MIC in experiment [2] is 0.05 µM (≈ 0.0301 µg/mL).

The molecule `CC(C)(C)OC(=O)N[C@@H](Cc1ccccc1)[C@@H](O)C[C@@H](C/C=C/c1ccccc1)C(=O)N[C@H]1c2ccccc2C[C@H]1O` displayed an IC50 in experiment [1] of 0.23 nM. Further, the MIC in experiment [2] was found to be 0.4 µM (≈ 0.228 µg/mL).

For `CC(C)C[C@H](NC(=O)[C@H](Cc1cccc2ccccc12)C[C@H](O)[C@H](Cc1ccccc1)NC(=O)OC(C)(C)C)C(=O)N[C@@H](Cc1ccccc1)C(N)=O`, inhibition in experiment [1] was half-maximal at 1.2 nM (IC50).

Turning to `CC(C)(C)OC(=O)N[C@@H](Cc1ccccc1)[C@@H](O)C[C@@H](Cc1c(F)c(F)c(F)c(F)c1F)C(=O)N[C@H]1c2ccccc2C[C@H]1O`, the IC50 in experiment [1] stood at 0.6 nM.

In turn, `CCCCCCCCCCCCCCC[C@H](C[C@H](O)[C@H](Cc1ccccc1)NC(=O)OC(C)(C)C)C(=O)N[C@H]1c2ccccc2C[C@H]1O` came in with a half-inhibitory concentration (IC50) in experiment [1] of over 3000 nM.

For `CC(C)(C)OC(=O)N[C@@H](Cc1ccccc1)[C@@H](O)C[C@@H](Cc1ccc([N+](=O)[O-])cc1)C(=O)N[C@H]1c2ccccc2C[C@H]1O`, the half-inhibitory concentration (IC50) in experiment [1] was 0.27 nM.

The molecule `CC(C)(C)OC(=O)N[C@@H](Cc1ccccc1)[C@@H](O)C[C@@H](Cc1ccc(CCCN2CCSCC2)cc1)C(=O)N[C@H]1c2ccccc2C[C@H]1O` returned a 50% inhibitory concentration (IC50) in experiment [1] of 1 nM.

`COCCOCOCCc1ccc(C[C@H](C[C@H](O)[C@H](Cc2ccccc2)NC(=O)OC(C)(C)C)C(=O)N[C@H]2c3ccccc3C[C@H]2O)cc1` registered an IC50 in experiment [1] of 0.13 nM. In addition, the MIC in experiment [2] was 0.1 µM (≈ 0.0677 µg/mL).

As to `CC(C)(C)OC(=O)N[C@@H](Cc1ccccc1)[C@@H](O)C[C@@H](Cc1ccc(N)cc1)C(=O)N[C@H]1c2ccccc2C[C@H]1O`, half-maximal inhibition in experiment [1] (IC50) required 0.31 nM. In addition, the MIC in experiment [2] came to 0.2 µM (≈ 0.112 µg/mL).

In turn, `Cc1ccc(C[C@H](C[C@H](O)[C@H](Cc2ccccc2)NC(=O)OC(C)(C)C)C(=O)N[C@H]2c3ccccc3C[C@H]2O)cc1` showed an IC50 in experiment [1] of 0.29 nM. The MIC in experiment [2] was found to be 0.2 µM (≈ 0.112 µg/mL).

In turn, `COCCN(CCCc1ccc(C[C@H](C[C@H](O)[C@H](Cc2ccccc2)NC(=O)OC(C)(C)C)C(=O)N[C@H]2c3ccccc3C[C@H]2O)cc1)CCOC` gave a concentration for half-maximal inhibition (IC50) in experiment [1] of 0.59 nM. Further, the MIC in experiment [2] is 0.2 µM (≈ 0.144 µg/mL).

The molecule `CC(C)(C)OC(=O)N[C@@H](Cc1ccccc1)[C@@H](O)C[C@@H](Cc1ccc(I)cc1)C(=O)N[C@H]1c2ccccc2C[C@H]1O` displayed an IC50 in experiment [1] of 0.72 nM. This counts as sub-nanomolar.

Regarding `COC(CCc1ccc(C[C@H](C[C@H](O)[C@H](Cc2ccccc2)NC(=O)OC(C)(C)C)C(=O)N[C@H]2c3ccccc3C[C@H]2O)cc1)OC`, in experiment [1], 0.08 nM corresponded to half-maximal inhibition (IC50).

Turning to `CC(C)C[C@H](NC(=O)[C@H](Cc1ccccc1)C[C@H](O)[C@H](Cc1ccccc1)NC(=O)OC(C)(C)C)C(=O)N[C@@H](Cc1ccccc1)C(N)=O`, in experiment [1], the half-maximal inhibitory concentration (IC50) was found to be 0.42 nM. In addition, the MIC in experiment [2] was determined as 3 µM (≈ 2.02 µg/mL).

Molecule `COCCOCOCCCc1ccc(C[C@H](C[C@H](O)[C@H](Cc2ccccc2)NC(=O)OC(C)(C)C)C(=O)N[C@H]2c3ccccc3C[C@H]2O)cc1` registered a half-inhibitory concentration (IC50) in experiment [1] of 0.07 nM. The MIC in experiment [2] stood at 0.05 µM (≈ 0.0345 µg/mL).

Regarding `CC(C)(C)OC(=O)N[C@@H](Cc1ccccc1)[C@@H](O)C[C@@H](Cc1ccc(C(C)(C)C)cc1)C(=O)N[C@H]1c2ccccc2C[C@H]1O`, in experiment [1], the 50% inhibitory concentration (IC50) amounted to 0.27 nM. In addition, the MIC in experiment [2] came to 0.2 µM (≈ 0.12 µg/mL).

Molecule `CC(C)(C)OC(=O)N[C@@H](Cc1ccccc1)[C@@H](O)C[C@@H](Cc1ccc(CO)cc1)C(=O)N[C@H]1c2ccccc2C[C@H]1O` showed a half-maximal inhibitory concentration (IC50) in experiment [1] of 0.17 nM.

Take `CC(C)(C)OC(=O)N[C@@H](Cc1ccccc1)[C@@H](O)C[C@@H](C/C=C/c1ccc(OCCN2CCOCC2)cc1)C(=O)N[C@H]1c2ccccc2C[C@H]1O`: the MIC in experiment [2] is 0.05 µM (≈ 0.035 µg/mL).

In the case of `CC(C)(C)OC(=O)N[C@@H](Cc1ccccc1)[C@@H](O)C[C@@H](Cc1ccc(CCCN2CCOCC2)cc1)C(=O)N[C@H]1c2ccccc2C[C@H]1O`, the IC50 in experiment [1] worked out at 0.43 nM. Also, the MIC in experiment [2] was determined as 0.2 µM (≈ 0.134 µg/mL).

In experiment [1], `CC(C)(C)OC(=O)N[C@@H](Cc1ccccc1)[C@@H](O)C[C@@H](CCc1cnc2ccccc2n1)C(=O)N[C@H]1c2ccccc2C[C@H]1O` had an IC50 of 0.17 nM.

For `CC(C)(C)OC(=O)N[C@@H](Cc1ccccc1)[C@@H](O)C[C@@H](Cc1ccc(F)cc1)C(=O)N[C@H]1c2ccccc2C[C@H]1O`, the half-inhibitory concentration (IC50) in experiment [1] was found to be 0.44 nM.

On to `C[C@H](C[C@H](O)[C@H](Cc1ccccc1)NC(=O)OC(C)(C)C)C(=O)N[C@H]1c2ccccc2C[C@H]1O`, for which the IC50 in experiment [1] was determined as 62.7 nM.

`C[S+]([O-])c1ccc(C[C@H](C[C@H](O)[C@H](Cc2ccccc2)NC(=O)OC(C)(C)C)C(=O)N[C@H]2c3ccccc3C[C@H]2O)cc1` (stereo partly specified) displayed an IC50 in experiment [1] of 0.51 nM.

In experiment [1], `CC(C)(C)OC(=O)N[C@@H](Cc1ccccc1)[C@@H](O)C[C@@H](Cc1ccc(CN2CCOCC2)cc1)C(=O)N[C@H]1c2ccccc2C[C@H]1O` gave an IC50 of 1.15 nM. Moreover, the MIC in experiment [2] was 0.1 µM (≈ 0.0644 µg/mL).

Molecule `CC(C)(C)OC(=O)N[C@@H](Cc1ccccc1)[C@@H](O)C[C@@H](Cc1ccc(CCC[N+](C)(C)C)cc1)C(=O)N[C@H]1c2ccccc2C[C@H]1O` had a 50% inhibitory concentration (IC50) in experiment [1] of 0.91 nM. Besides, the MIC in experiment [2] is 0.1 µM.

In experiment [1], `CN(C)Cc1ccc(C[C@H](C[C@H](O)[C@H](Cc2ccccc2)NC(=O)OC(C)(C)C)C(=O)N[C@H]2c3ccccc3C[C@H]2O)cc1` had an IC50 of 1.4 nM.

`CC(C)C[C@H](NC(=O)[C@H](Cc1ccc(-c2ccccc2)cc1)C[C@H](O)[C@H](Cc1ccccc1)NC(=O)OC(C)(C)C)C(=O)N[C@@H](Cc1ccccc1)C(N)=O`: half-maximal inhibition in experiment [1] (IC50) required 0.43 nM.

As to `CC(C)(C)OC(=O)N[C@@H](Cc1ccccc1)[C@@H](O)C[C@@H](Cc1ccc(S(C)(=O)=O)cc1)C(=O)N[C@H]1c2ccccc2C[C@H]1O`, inhibition in experiment [1] was half-maximal at 0.17 nM (IC50).

The molecule `CC(C)(C)OC(=O)N[C@@H](Cc1ccccc1)[C@@H](O)C[C@@H](C/C=C/c1ccc(O)cc1)C(=O)N[C@H]1c2ccccc2C[C@H]1O` gave a half-inhibitory concentration (IC50) in experiment [1] of 0.17 nM. The MIC in experiment [2] amounted to 0.2 µM (≈ 0.117 µg/mL).

For `CC(C)(C)OC(=O)N[C@@H](Cc1ccccc1)[C@@H](O)C[C@@H](Cc1ccc(CCO)cc1)C(=O)N[C@H]1c2ccccc2C[C@H]1O`, half-maximal inhibition in experiment [1] (IC50) was put at 0.16 nM. Moreover, in experiment [2], the MIC was 0.05 µM (≈ 0.0294 µg/mL).

`CC(C)C[C@H](NC(=O)[C@H](C)C[C@H](O)[C@H](Cc1ccccc1)NC(=O)OC(C)(C)C)C(=O)N[C@@H](Cc1ccccc1)C(N)=O` showed a 50% inhibitory concentration (IC50) in experiment [1] of 6 nM.

`CC(C)(C)OC(=O)N[C@@H](Cc1ccccc1)[C@@H](O)C[C@@H](Cc1ccc(O)cc1)C(=O)N[C@H]1c2ccccc2C[C@H]1O`: in experiment [2], the MIC is 0.05 µM (≈ 0.028 µg/mL).

For the molecule `CSc1ccc(C[C@H](C[C@H](O)[C@H](Cc2ccccc2)NC(=O)OC(C)(C)C)C(=O)N[C@H]2c3ccccc3C[C@H]2O)cc1`, the IC50 in experiment [1] worked out at 0.22 nM.
